Assay results reported in ChEMBL document CHEMBL1131231, “New azole antifungals. 2. Synthesis and antifungal activity of heterocyclecarboxamide derivatives of 3-amino-2-aryl-1-azolyl-2-butanol” (1998).
In brackets after ≈: the same amount, converted by molar mass.

Assays:
[1] = The compound was tested in vitro for antifungal activity against 10 yeasts.; format: functional
Procedure, shortened: (§1)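 Agar dilution on Kimmig's agar with 0.5% glycerol; ATCC or clinical isolates, inocula at 10⁵ cfu/mL. Drugs from 800 μg/mL stock in 50% ethanol, 2-fold serial dilutions 80 to 0.03 μg/mL in plates. Incubated 25 °C, 48 h for yeasts, 120 h for filamentous fungi. Value is geometric mean of MICs (μg/mL); >80 taken as 160, ≤0.03 as 0.03.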

[2] = The compound was tested in vitro for antifungal activity against 6 filamentous fungi.; format: functional; procedure, shortened: as §1
Candida albicans [3] = experiment: In vivo antifungal activity against murine candidosis model after peroral administration with 1 mg/kg at various time intervals. (percent protection for 100% mortality with untreated group); format: functional; conditions: route oral
Procedure, shortened: (§2)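 Male mice, groups of 10, infected iv with 0.2 mL Candida albicans at (2–8) × 10⁷ cfu/mL. Oral suspension in 1% Tween + 0.2% carboxymethylcellulose in water, given 1, 4 and 24 h post-infection; vehicle controls and a fluconazole group at the same dose. Survival scored on days 1, 2, 3, 5, 7, 9, reported as % surviving on the day untreated, or fluconazole-treated, mortality reached 100%.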

Candida albicans [4] = experiment: In vivo antifungal activity against murine candidosis model after peroral administration with 1 mg/kg at various time intervals. (percent protection for 100% mortality with fluconazole-treated group.); format: functional; conditions: route oral; procedure, shortened: as §2
Mus musculus [5] = experiment: In vivo antifungal activity against murine candidosis model after peroral administration with 2.5 mg/kg at various time intervals. (percent protection for 100% mortality with fluconazole-treated group.); format: functional; conditions: route oral; procedure, shortened: as §2
Mus musculus [6] = experiment: In vivo antifungal activity against murine candidosis model after peroral administration with 2.5 mg/kg at various time intervals. (percent protection for 100% mortality with untreated group); format: functional; conditions: route oral; procedure, shortened: as §2
Mus musculus [7] = experiment: In vivo antifungal activity against murine candidosis model after peroral administration with 0.5 mg/kg for 5 days.(percent protection for 100% mortality with untreated group); format: functional; conditions: route oral
Procedure, shortened: (§3)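 Second murine systemic Candida albicans model. Mice, n = 10 per group, dosed orally once daily for 5 days after infection. Animals observed for 65 days, with survival rate as read-out and vehicle controls included. Reported as % protection on the day of 100% mortality in the untreated group or in the fluconazole-treated group.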

Mus musculus [8] = experiment: In vivo antifungal activity against murine candidosis model after peroral administration with 0.5 mg/kg for 5 days.(percent protection for 100% mortality with fluconazole-treated group.); format: functional; conditions: route oral; procedure, shortened: as §3
Mus musculus [9] = experiment: In vivo antifungal activity against murine candidosis model after peroral administration with 1 mg/kg for 5 days.(percent protection for 100% mortality with fluconazole-treated group.); format: functional; conditions: route oral; procedure, shortened: as §3
Candida albicans [10] = experiment: In vivo antifungal activity against murine candidosis model after peroral administration with 0.5 mg/kg at various time intervals. (percent protection for 100% mortality with fluconazole-treated group.); format: functional; conditions: route oral; procedure, shortened: as §2
[11] = In vivo antifungal activity against murine candidosis model after peroral administration with 1 mg/kg for 5 days.(percent protection for 100% mortality with untreated group); format: functional, Mus musculus; conditions: route oral; procedure, shortened: as §3
Candida albicans [12] = experiment: In vivo antifungal activity against murine candidosis model after peroral administration with 0.5 mg/kg at various time intervals. (percent protection for 100% mortality with untreated group); format: functional; conditions: route oral; procedure, shortened: as §2

| SMILES | MIC [1] [µg/mL] | MIC [2] [µg/mL] | Protection (Candida albicans [3]) [%] | Protection (Candida albicans [4]) [%] | Protection (Mus musculus [5]) [%] | Protection (Mus musculus [6]) [%] | Protection (Mus musculus [7]) [%] | Protection (Mus musculus [8]) [%] | Protection (Mus musculus [9]) [%] | Protection (Candida albicans [10]) [%] | Protection [11] [%] | Protection (Candida albicans [12]) [%] |
| --- | --- | --- | --- | --- | --- | --- | --- | --- | --- | --- | --- | --- |
| C[C@@H](NC(=O)c1cnn(-c2ccc(C(F)(F)F)cc2)c1C(F)(F)F)[C@](O)(Cn1cncn1)c1ccc(F)cc1F | 1.8 (≈ 3.13 µM) | 13 (≈ 22.6 µM) | 60 | 0 |  |  |  |  |  |  |  |  |
| Cc1c(C(=O)N[C@H](C)[C@](O)(Cn2cncn2)c2ccc(F)cc2F)cnn1-c1ccc(OC(F)(F)F)cc1 | 2.6 (≈ 4.85 µM) | 5.6 (≈ 10.4 µM) | 100 | 80 |  |  |  |  |  |  |  |  |
| Cc1c(C(=O)N[C@H](C)[C@](O)(Cn2cncn2)c2ccc(F)cc2F)cnn1-c1c(Cl)cccc1Cl | 21 (≈ 40.3 µM) | > 80 | 0 | 0 |  |  |  |  |  |  |  |  |
| C[C@@H](NC(=O)c1cnn(-c2ccc(Cl)cc2)c1C(F)(F)F)[C@](O)(Cn1cncn1)c1ccc(F)cc1F | 1.2 (≈ 2.22 µM) | 7.1 (≈ 13.1 µM) | 100 | 50 |  |  |  |  |  |  |  |  |
| C[C@@H](NC(=O)c1ccc(-c2cccnc2)s1)[C@](O)(Cn1cncn1)c1ccc(F)cc1F | 1.6 (≈ 3.51 µM) | > 80 |  |  | 0 | 60 |  |  |  |  |  |  |
| C[C@@H](n1cnc2cc(-c3ccc(C#N)cc3)sc2c1=O)[C@](O)(Cn1cncn1)c1ccc(F)cc1F | 0.3 (≈ 0.595 µM) | 13 (≈ 25.8 µM) | 100 | 100 |  |  | 100 | 40 |  |  |  |  |
| Cc1c(C(=O)N[C@H](C)[C@](O)(Cn2cncn2)c2ccc(F)cc2F)cnn1-c1ccc(Br)cc1 | 2 (≈ 3.76 µM) | 13 (≈ 24.5 µM) | 100 | 50 |  |  |  |  |  |  |  |  |
| C[C@@H](NC(=O)c1cnn(-c2ccc(Cl)cc2)c1N)[C@](O)(Cn1cncn1)c1ccc(F)cc1F | 2.7 (≈ 5.53 µM) | 45 (≈ 92.2 µM) | 80 | 0 |  |  |  |  |  |  |  |  |
| CC(=O)ONC(=N)c1ccc(-c2cc3ncn([C@H](C)[C@](O)(Cn4cncn4)c4ccc(F)cc4F)c(=O)c3s2)cc1 | 3.7 (≈ 6.38 µM) | 36 (≈ 62.1 µM) | 60 | 0 |  |  |  |  |  |  |  |  |
| CS(=O)(=O)O.Cc1nc(-c2ccc(C#N)cc2)sc1C(=O)N[C@H](C)[C@](O)(Cn1cncn1)c1ccc(F)cc1F | 1.2 | 4 |  |  |  |  |  |  | 10 | 100 | 100 | 100 |
| C[C@@H](n1cnc2cc(-c3ccc(Cl)cc3)sc2c1=O)[C@](O)(Cn1cncn1)c1ccc(F)cc1F | 0.2 (≈ 0.389 µM) | 2.2 (≈ 4.28 µM) | 100 | 100 |  |  |  |  | 100 |  | 100 |  |
| Cc1cc2nnc(C(=O)N[C@H](C)[C@](O)(Cn3cncn3)c3ccc(F)cc3F)c(C)n2n1 | 10 (≈ 22.6 µM) | > 80 |  |  | 0 | 0 |  |  |  |  |  |  |
| Cc1nn(C)c2ncc(C(=O)N[C@H](C)[C@](O)(Cn3cncn3)c3ccc(F)cc3F)c(Cl)c12 | 19 (≈ 39.9 µM) | > 80 |  |  | 0 | 0 |  |  |  |  |  |  |
| Cc1c(C(=O)N[C@H](C)[C@](O)(Cn2cncn2)c2ccc(F)cc2F)cnc2cc(-c3ccc(Cl)cc3)nn12 | 1.4 (≈ 2.6 µM) | 6.3 (≈ 11.7 µM) | 100 | 0 |  |  |  |  |  |  |  |  |
| OC(Cn1cncn1)(Cn1cncn1)c1ccc(F)cc1F [FLUCONAZOLE] | 30 (≈ 98 µM) | > 80 |  |  |  |  |  |  |  |  | 100 | 100 |
| C[C@H]([C@](O)(Cn1cncn1)c1ccc(F)cc1F)S(C)(=O)=O [GENACONAZOLE] | 8.7 (≈ 26.3 µM) | 25 (≈ 75.5 µM) |  |  |  |  |  |  | 20 | 100 | 100 | 100 |
| C[C@@H](c1nc(-c2ccc(C#N)cc2)cs1)[C@](O)(Cn1cncn1)c1ccc(F)cc1F [RAVUCONAZOLE] | 0.3 (≈ 0.686 µM) | 0.8 (≈ 1.83 µM) |  |  |  |  |  |  | 0 | 0 | 20 | 50 |
| C[C@@H](c1ncncc1F)[C@](O)(Cn1cncn1)c1ccc(F)cc1F [VORICONAZOLE] | 0.6 (≈ 1.72 µM) | 0.5 (≈ 1.43 µM) |  |  |  |  |  |  | 0 | 0 | 20 | 0 |
